{
  "source": "ChEMBL document CHEMBL1268912",
  "about": "“Antidiabetic and antiobesity effects of Ampkinone (6f), a novel small molecule activator of AMP-activated protein kinase” (J Med Chem, 2010)",
  "key": {"[1]": {"assay": "Activation of AMPK assessed as phosphorylation of T172 at 10 uM by Western blotting relative to control", "method_in_brief": "(§1)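 L6 cells, serum-starved 6 h, treated with 10 μM for set times (10 min to 6 h). RIPA lysates (40 μg) run on SDS-PAGE and blotted to nitrocellulose. Blocked in TBS-Tween with 5% milk. Probed overnight at 4 °C with anti-ACC (pS79) or anti-AMPK (pT172) and the total-protein antibodies. HRP secondary antibody, ECL detection.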"}, "[2]": {"assay": "Activation of ACC phosphorylation at S79 at 10 uM by Western blotting relative to control", "method_in_brief": "as §1"}, "C2L12 [3]": {"system": "C2L12", "assay": "Induction of ACC phosphorylation in mouse […] cells after 1 hr"}, "3T3-L1 [4]": {"system": "3T3-L1", "assay": "Induction of ACC phosphorylation in mouse 3T3L1 cells after 1 hr"}, "3T3-L1 [5]": {"system": "3T3-L1", "assay": "Induction of AMPK phosphorylation in mouse 3T3L1 cells after 1 hr"}, "Mus musculus [6]": {"system": "Mus musculus", "assay": "Induction of AMPK phosphorylation in diet induced obese mouse muscle at 10 mg/kg, sc qd by immunoblotting", "type": "functional, organism-based", "design": "dose 10 mg/kg", "method_in_brief": "(§2)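 DIO mice were dosed 10 mg/kg/day sc in PEG400 or vehicle for 1 month, n = 7 per group, then fasted 24 h. Liver and muscle lysates were immunoblotted for phospho-AMPK/ACC and the total proteins.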"}, "Mus musculus [7]": {"system": "Mus musculus", "assay": "Antidiabetic activity in diet induced obese mouse assessed as reduction in insulin level at 10 mg/kg, sc qd", "type": "functional, organism-based", "design": "dose 10 mg/kg", "method_in_brief": "(§3)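 DIO mice were male C57BL/6J fed a 60%-fat diet from 4 weeks of age for 8 weeks. Dosed 10 mg/kg/day sc in PEG400 or vehicle for 1 month, n = 7 per group. Serum insulin was measured by mouse insulin ELISA and blood glucose by glucometer. Mean ± SD; Student's t test/ANOVA.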"}, "[8]": {"target": "AMP-activated protein kinase, AMPK (Homo sapiens) (UniProt P54646+O43741+P54619+Q9UGJ0+Q9Y478+Q13131+Q9UGI9)", "assay": "Induction of AMPK phosphorylation in human HeLa cells", "type": "cell-based", "method_in_brief": "(§4)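 HeLa cells lack endogenous LKB1. They were transfected for 24 h with HA-tagged LKB1 in pcDNA3.1 or mock-transfected. After 6 h serum starvation, cells were exposed to 10 μM for set times. Lysates were immunoblotted for AMPK (pT172), total AMPK and HA.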"}, "C2L12 [9]": {"system": "C2L12", "assay": "Induction of AMPK phosphorylation in mouse […] cells after 1 hr"}, "Mus musculus [10]": {"system": "Mus musculus", "assay": "Antiobesity activity in diet induced obese mouse assessed as change in body weight at 10 mg/kg, sc qd", "type": "functional, organism-based", "design": "dose 10 mg/kg", "method_in_brief": "(§5)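 DIO C57BL/6J males (high-fat diet, 60% of calories from fat, for 8 weeks) were given 10 mg/kg/day sc in PEG400 or vehicle for 30 days, n = 7 per group. Body weight and food intake were recorded every 3 days.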"}, "Mus musculus [11]": {"system": "Mus musculus", "assay": "Antidiabetic activity in diet induced obese mouse assessed as reduction in glucose level at 10 mg/kg, sc qd", "type": "functional, organism-based", "design": "dose 10 mg/kg", "method_in_brief": "as §3"}, "C2C12 [12]": {"system": "C2C12", "assay": "Increase in AMPK-mediated glucose uptake in mouse C2C12 cells by confocal laser scanning microscopy", "type": "cell-based", "method_in_brief": "(§6)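 C2C12 myocytes were differentiated in 2% horse serum, held in low-glucose serum-free medium for 4 h, then treated for 1 h in glucose-free DMEM at 10 μM. In the CLSM chamber at 37 °C, 5 μM Cy3-Glc-R was injected and images taken every 7 s to follow fluorescence uptake.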"}, "Mus musculus [13]": {"system": "Mus musculus", "assay": "Induction of AMPK phosphorylation in diet induced obese mouse liver at 10 mg/kg, sc qd by immunoblotting", "type": "functional, organism-based", "design": "dose 10 mg/kg", "method_in_brief": "as §2"}, "L6": {"system": "L6", "assay": "Induction of ACC phosphorylation in […] cells after 10 mins", "type": "cell-based", "method_in_brief": "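L6, C2C12 or 3T3-L1 cells, serum-starved 6 h, were treated for 1 h with graded concentrations (0–20 μM); L6 cells were also given a 10 μM time course. Lysates were immunoblotted for AMPK pT172, ACC pS79 and the total proteins, with ECL detection.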"}, "[14]": {"target": "T1, Serine/threonine-protein kinase STK11 (Homo sapiens) (UniProt Q15831)", "T1 sequence (whole entry)": "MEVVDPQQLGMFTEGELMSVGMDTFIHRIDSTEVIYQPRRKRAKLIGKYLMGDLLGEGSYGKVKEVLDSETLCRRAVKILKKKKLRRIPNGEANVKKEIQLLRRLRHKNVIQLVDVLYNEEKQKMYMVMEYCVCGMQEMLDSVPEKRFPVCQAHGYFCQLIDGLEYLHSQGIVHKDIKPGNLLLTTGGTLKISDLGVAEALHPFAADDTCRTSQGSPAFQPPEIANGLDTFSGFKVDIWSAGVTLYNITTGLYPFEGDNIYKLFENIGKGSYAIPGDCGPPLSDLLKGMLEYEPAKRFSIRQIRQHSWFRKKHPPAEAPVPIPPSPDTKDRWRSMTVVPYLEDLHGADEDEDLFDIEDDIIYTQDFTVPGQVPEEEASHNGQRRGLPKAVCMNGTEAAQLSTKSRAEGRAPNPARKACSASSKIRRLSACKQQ", "assay": "Activation of LKB1 expressed in human HeLa cells assessed as increase in AMPK phosphorylation", "type": "cell-based", "method_in_brief": "as §4"}, "Mus musculus [15]": {"system": "Mus musculus", "assay": "Antiobesity activity in diet induced obese mouse assessed as change in food intake at 10 mg/kg, sc qd", "type": "functional, organism-based", "design": "dose 10 mg/kg", "method_in_brief": "as §5"}, "[16]": {"assay": "Induction of AMPK phosphorylation in […] cells […]", "type": "cell-based", "conditions": "L6, 10 min"}, "L6 (Rattus norvegicus)": {"system": "L6 (Rattus norvegicus)", "assay": "Increase in AMPK-mediated glucose uptake in rat L6 cells by confocal laser scanning microscopy in presence of compound C"}, "C2C12 [17]": {"system": "C2C12", "assay": "Increase in AMPK-mediated glucose uptake in mouse C2C12 cells assessed as increase in fluorescent intensity by confocal laser scanning microscopy", "type": "cell-based", "method_in_brief": "as §6"}},
  "note": "Activity calls are given as the source filed them. The calls are words filed in the database; no cut-off is given here.",
  "data": [
    {"smiles": "COc1ccc2c(c1O)OC(C)(C)c1c-2ccc2c1C(=O)N(c1cccc(-c3ccccc3)c1)C2=O", "values": [
      {"measurement": "Activity", "setting": "[1]", "result": 175, "unit": "%"},
      {"measurement": "Activity", "setting": "[2]", "result": 201, "unit": "%"}
    ]},
    {"smiles": "COc1ccc2c(c1O)OC(C)(C)c1c-2ccc2c1C(=O)N(c1ccc(C(=O)c3ccccc3)cc1)C2=O", "note": "[AMPKINONE]", "values": [
      {"measurement": "Activity", "setting": "C2L12 [3]", "result": "Dose-dependent effect"},
      {"measurement": "Activity", "setting": "3T3-L1 [4]", "result": "Dose-dependent effect"},
      {"measurement": "Activity", "setting": "3T3-L1 [5]", "result": "Dose-dependent effect"},
      {"measurement": "Activity", "setting": "Mus musculus [6]", "result": "Active"},
      {"measurement": "Activity", "setting": "Mus musculus [7]", "result": "Active"},
      {"measurement": "Activity", "setting": "[8]", "result": "Active"},
      {"measurement": "Activity", "setting": "C2L12 [9]", "result": "Dose-dependent effect"},
      {"measurement": "Activity", "setting": "Mus musculus [10]", "result": "inactive"},
      {"measurement": "Activity", "setting": "Mus musculus [11]", "result": "Active"},
      {"measurement": "fold change (FC)", "setting": "C2C12 [12]", "result": 3.2},
      {"measurement": "Activity", "setting": "Mus musculus [13]", "result": "Active"},
      {"measurement": "Activity", "setting": "[1]", "result": 322, "unit": "%"},
      {"measurement": "Activity", "setting": "L6", "result": "Active"},
      {"measurement": "Activity", "setting": "[14]", "result": "Active"},
      {"measurement": "Activity", "setting": "Mus musculus [15]", "result": "inactive"},
      {"measurement": "Activity", "setting": "[2]", "result": 295, "unit": "%"},
      {"measurement": "EC50", "setting": "[16]", "result": 4.3, "unit": "µM"},
      {"measurement": "Activity", "setting": "L6 (Rattus norvegicus)", "result": "inactive"},
      {"measurement": "Activity", "setting": "C2C12 [17]", "result": "Active"}
    ]},
    {"smiles": "COc1ccc2c(c1O)OC(C)(C)c1c-2ccc2c1C(=O)N(c1ccc(-c3nc4ccccc4o3)cc1)C2=O", "values": [
      {"measurement": "Activity", "setting": "[1]", "result": 92, "unit": "%"},
      {"measurement": "Activity", "setting": "[2]", "result": 91, "unit": "%"}
    ]},
    {"smiles": "COc1ccc2c(c1O)OC(C)(C)c1c-2ccc2c1C(=O)NC2=O", "values": [
      {"measurement": "Activity", "setting": "[1]", "result": 158, "unit": "%"},
      {"measurement": "Activity", "setting": "[2]", "result": 123, "unit": "%"}
    ]},
    {"smiles": "COc1ccc2c(c1O)OC(C)(C)c1c-2ccc2c1C(=O)N(c1ccc3c(c1)-c1ccccc1C3=O)C2=O", "values": [
      {"measurement": "Activity", "setting": "[1]", "result": 249, "unit": "%"},
      {"measurement": "Activity", "setting": "[2]", "result": 154, "unit": "%"}
    ]},
    {"smiles": "CC1(C)Oc2cc(F)ccc2-c2ccc3c(c21)C(=O)N(c1ccc(C(=O)c2ccccc2)cc1)C3=O", "values": [
      {"measurement": "Activity", "setting": "[1]", "result": 186, "unit": "%"},
      {"measurement": "Activity", "setting": "[2]", "result": 156, "unit": "%"}
    ]},
    {"smiles": "COc1ccc2c(c1O)OC(C)(C)c1c-2ccc2c1C(=O)N(C)C2=O", "values": [
      {"measurement": "Activity", "setting": "[1]", "result": 205, "unit": "%"},
      {"measurement": "Activity", "setting": "[2]", "result": 145, "unit": "%"}
    ]},
    {"smiles": "COc1ccc2c(c1O)OC(C)(C)c1c-2ccc2c1C(=O)N(c1ccccc1)C2=O", "values": [
      {"measurement": "Activity", "setting": "[1]", "result": 273, "unit": "%"},
      {"measurement": "Activity", "setting": "[2]", "result": 254, "unit": "%"}
    ]},
    {"smiles": "COc1ccc2c(c1O)OC(C)(C)c1c-2ccc2c1C(=O)N(c1ccc(-c3ccccc3)cc1)C2=O", "values": [
      {"measurement": "Activity", "setting": "[1]", "result": 160, "unit": "%"},
      {"measurement": "Activity", "setting": "[2]", "result": 114, "unit": "%"}
    ]},
    {"smiles": "COc1ccc2c(c1O)OC(C)(C)c1c-2ccc2c1C(=O)N(c1ccc(C(C)=O)cc1)C2=O", "values": [
      {"measurement": "Activity", "setting": "[1]", "result": 264, "unit": "%"},
      {"measurement": "Activity", "setting": "[2]", "result": 384, "unit": "%"}
    ]},
    {"smiles": "COc1ccc2c(c1O)OC1(CCCC1)c1c-2ccc2c1C(=O)N(c1ccc(C(=O)c3ccccc3)cc1)C2=O", "values": [
      {"measurement": "Activity", "setting": "[1]", "result": 113, "unit": "%"},
      {"measurement": "Activity", "setting": "[2]", "result": 51, "unit": "%"}
    ]},
    {"smiles": "COc1ccc2c(c1)OC(C)(C)c1c-2ccc2c1C(=O)N(c1ccc(C(=O)c3ccccc3)cc1)C2=O", "values": [
      {"measurement": "Activity", "setting": "[1]", "result": 159, "unit": "%"},
      {"measurement": "Activity", "setting": "[2]", "result": 154, "unit": "%"}
    ]},
    {"smiles": "CC1(C)Oc2ccccc2-c2ccc3c(c21)C(=O)N(c1ccc(C(=O)c2ccccc2)cc1)C3=O", "values": [
      {"measurement": "Activity", "setting": "[1]", "result": 203, "unit": "%"},
      {"measurement": "Activity", "setting": "[2]", "result": 92, "unit": "%"}
    ]},
    {"smiles": "COc1ccc2c(c1O)OC(C)(C)c1c-2ccc2c1C(=O)N(c1ccc(Cc3ccccc3)cc1)C2=O", "values": [
      {"measurement": "Activity", "setting": "[1]", "result": 169, "unit": "%"},
      {"measurement": "Activity", "setting": "[2]", "result": 129, "unit": "%"}
    ]},
    {"smiles": "COc1ccc2c(c1O)OC(C)(C)c1c-2ccc2c1C(=O)N(Cc1ccccc1)C2=O", "values": [
      {"measurement": "Activity", "setting": "[1]", "result": 165, "unit": "%"},
      {"measurement": "Activity", "setting": "[2]", "result": 194, "unit": "%"}
    ]}
  ]
}
